What is called CC50 is the concentration at which the toxic effect on the cells reaches its halfway point. One may read the EC50 as the concentration needed to bring the measured effect to its halfway point. Broadly, the EC90 is the concentration at which the effect reaches the 90% level.

Here are results for 38 compounds from ChEMBL document CHEMBL4184212, “Design, synthesis and evaluation against Chikungunya virus of novel small-molecule antiviral agents” (Bioorg Med Chem, 2018).

A short description of series [1]: Cytotoxicity against African green monkey Vero cells assessed as decrease in cell viability after 5 days by MTS/PMS method. In kind it is cell-based. The conditions noted are these: chlorocebus sabaeus. A digest of the protocol: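 Uninfected Vero cells in MEM Rega-3 with 2% FBS were treated with compound alongside the antiviral assay. Metabolic activity was read by MTS/PMS, and wells were checked microscopically for morphology changes. CC50 is the concentration reducing metabolic activity by 50%, found by logarithmic interpolation. Values are the mean of ≥3 independent experiments.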

Series [2] is described as follows: Selectivity index, ratio of CC50 for African green monkey Vero cells to EC50 for Chikungunya virus Indian Ocean 889 infected in African green monkey Vero cells. The format is toxicity. The conditions noted are these: read-out: Ratio CC50/EC50.
The test system of the next series is Chikungunya virus. Nature of the series: Antiviral activity against Chikungunya virus Indian Ocean 889 infected in African green monkey Vero cells assessed as inhibition of virus-induced cytopathic effect after 5 days by MTS/PMS method. In kind it is functional, organism-based. The conditions noted are these: Indian Ocean 889, Vero, 120 h. For orientation: Damage to the host cells serves as the signal in cytopathic effect assays.

Some results are limits rather than exact numbers.

On to `COc1ccc(/C(C)=N/NC(=O)[C@@H]2C[C@H]2c2ccccc2)cc1`, for which, in series [1], the half-maximal cytotoxic concentration (CC50) at 120 h was found to be 72 µM. The selectivity ratio in series [2] amounted to 13. In the series on Chikungunya virus, the EC50 amounted to 5.6 µM and the EC90 was 12 µM.

Regarding `C/C(=N\NC(=O)[C@@H]1C[C@H]1c1ccccc1)c1ccc(C2CCCCC2)cc1`, the CC50 at 120 h in series [1] came out at 101 µM. The selectivity ratio in series [2] was determined as 3.1. In the series on Chikungunya virus, the EC50 is 32 µM and the EC90 was found to be 44 µM.

Consider `CCOc1ccc(/C=N/NC(=O)/C=C/c2ccc(C(C)(C)C)cc2)cc1OCC`, for which the CC50 at 120 h in series [1] is 101 µM. Further, in series [2], the selectivity ratio was determined as 32. Further, the EC90 with Chikungunya virus came out at 11 µM.

Take `C/C(=N\NC(=O)/C=C/c1ccccc1)c1ccc(C2CCCCC2)cc1`: in the series with Chikungunya virus, the EC50 was over 289 µM and the EC90 is over 289 µM.

For the compound `CC(C)c1ccc(/C=N/NC(=O)/C=C/c2ccc(C(C)(C)C)cc2)cc1`, the CC50 at 120 h in series [1] stood at 7.4 µM. In addition, the selectivity ratio in series [2] stood at 3.5. For the same compound, in the series with Chikungunya virus, the EC50 was 2.1 µM.

With `CC(C)(C)c1ccc(/C=C/C(=O)NCc2ccc(C(F)(F)F)cc2)cc1`, the half-maximal cytotoxic concentration (CC50) at 120 h in series [1] worked out at 115 µM. The selectivity ratio in series [2] turned out to be 0.9. Also, in the series on Chikungunya virus, the EC50 was found to be 125 µM and the 90% effect concentration (EC90) was 47.9 µM.

In the case of `Cc1ccc(/C=N/NC(=O)[C@@H]2C[C@H]2c2ccc(C(C)(C)C)cc2)cc1`, the EC50 in the series on Chikungunya virus is 6.6 µM.

As to `Cc1ccc(/C=N/NC(=O)/C=C/c2ccc(C(C)(C)C)cc2)cc1`, the CC50 at 120 h in series [1] amounted to 124 µM. Besides, the selectivity ratio in series [2] was determined as 21.4. For the same compound, in the series on Chikungunya virus, the EC50 was 5.8 µM and the EC90 was 10 µM.

In the case of `CC(C)(C)c1ccc(/C=C/C(=O)N/N=C/c2ccc([N+](=O)[O-])cc2)cc1`, in the series on Chikungunya virus, the EC50 is over 285 µM and the EC90 is over 285 µM.

In the case of `O=C(/C=C/c1ccccc1)NCc1ccc(-c2ccccc2)cc1`, in the series with Chikungunya virus, the EC50 was over 319 µM and the EC90 is over 319 µM.

`CC(C)(C)c1ccc(/C=C/C(=O)NCc2ccc(-c3ccccc3)cc2)cc1`: the CC50 at 120 h in series [1] turned out to be 4.3 µM. For the same compound, in the series on Chikungunya virus, the EC50 stood at 2.9 µM and the concentration for an effect of 90% (EC90) was over 271 µM.

Take `C/C(=N\NC(=O)/C=C/c1ccc(C(C)(C)C)cc1)c1ccc(C2CCCCC2)cc1`: in the series with Chikungunya virus, the 50% effective concentration (EC50) was over 248 µM and the 90% effect concentration (EC90) is over 248 µM.

`C/C(=N\NC(=O)CCc1ccc(C(C)(C)C)cc1)c1ccc(C2CCCCC2)cc1`: in the series on Chikungunya virus, the EC50 was over 82.4 µM and the EC90 was over 82.4 µM.

Turning to `O=C(CCc1ccccc1)N/N=C/c1ccc(C2CCCCC2)cc1`, in the series with Chikungunya virus, the EC50 was over 96 µM and the 90% effect concentration (EC90) is over 96 µM.

Take `CC(C)(C)c1ccc(/C=C/C(=O)N/N=C/c2ccc(O)cc2)cc1`: the CC50 at 120 h in series [1] is 7.3 µM.

Consider `CC(C)(C)c1ccc(/C=C/C(=O)N/N=C/c2ccc(-c3ccccc3)cc2)cc1`, for which the CC50 at 120 h in series [1] was determined as 20.1 µM.

`CC(C)(C)c1ccc(/C=C/C(=O)N/N=C/c2ccccc2)cc1`: in series [1], the CC50 at 120 h was determined as 22.1 µM. Moreover, in series [2], the selectivity ratio worked out at 3.8. In the series with Chikungunya virus, the EC50 came to 5.8 µM and the EC90 came out at 87.5 µM.

In the case of `CCOc1ccc(/C=N/NC(=O)CCc2ccc(C(C)(C)C)cc2)cc1OCC`, in the series on Chikungunya virus, the EC50 is over 11 µM and the EC90 is over 11 µM.

As to `CCOc1ccc(/C=N/NC(=O)CCc2ccccc2)cc1OCC`, in the series on Chikungunya virus, the EC50 was over 294 µM and the EC90 was over 294 µM.

Consider `CC(C)(C)c1ccc([C@@H]2C[C@H]2C(=O)N/N=C/c2ccc(O)cc2)cc1`, for which, in the series on Chikungunya virus, the EC50 was 2.7 µM and the EC90 is 3.8 µM.

For `Cc1ccc(/C=C/C(=O)N/N=C/c2ccc(C)cc2)cc1`, in the series on Chikungunya virus, the half-maximal effective concentration (EC50) was over 359 µM and the EC90 is over 359 µM.

Regarding `CCOc1ccc(/C=N/NC(=O)/C=C/c2ccc(C)cc2)cc1OCC`, the CC50 at 120 h in series [1] is over 284 µM. For the same compound, in series [2], the selectivity ratio is over 2.5. For the same compound, in the series on Chikungunya virus, the EC50 was found to be 113 µM and the EC90 is over 284 µM.

Regarding `CC(C)(C)c1ccc([C@@H]2C[C@H]2C(=O)N/N=C/c2ccc(C(F)(F)F)cc2)cc1`, the CC50 at 120 h in series [1] is 30 µM. Also, the selectivity ratio in series [2] was 2.1. In addition, in the series with Chikungunya virus, the EC50 stood at 14 µM and the EC90 came out at 19 µM.

As for `CC(C)(C)c1ccc(CCC(=O)N/N=C/c2ccc(O)cc2)cc1`, the concentration for a half-maximal effect (EC50) with Chikungunya virus is 36.4 µM.

For the compound `O=C(N/N=C/c1ccc(O)cc1)[C@@H]1C[C@H]1c1ccccc1`, the CC50 at 120 h in series [1] amounted to 15 µM. For the same compound, in series [2], the selectivity ratio turned out to be 2.3. Further, in the series with Chikungunya virus, the EC50 was determined as 6.4 µM and the EC90 was 8.7 µM.

In the case of `O=C(CCc1ccccc1)N/N=C/c1ccc(O)cc1`, in the series on Chikungunya virus, the EC50 is over 373 µM and the EC90 was over 373 µM.

Take `COc1ccc(/C(C)=N/NC(=O)/C=C/c2ccc(C(C)(C)C)cc2)cc1OC`: in the series with Chikungunya virus, the 50% effective concentration (EC50) was over 263 µM and the EC90 was over 263 µM.

For `CC(C)(C)c1ccc(/C=C/C(=O)N/N=C/c2ccc(C(C)(C)C)cc2)cc1`, in the series with Chikungunya virus, the EC50 is over 276 µM and the EC90 was over 276 µM.

Take `C/C(=N\NC(=O)/C=C/c1ccc(C(C)(C)C)cc1)c1ccc(Cl)cc1`: in the series on Chikungunya virus, the EC50 is over 282 µM and the EC90 is over 282 µM.

As to `C/C(=N\NC(=O)/C=C/c1ccc(C(C)(C)C)cc1)c1ccc(-c2ccccc2)cc1`, in the series with Chikungunya virus, the EC50 is over 252 µM and the EC90 was over 252 µM.

Regarding `Cc1ccc(/C=N/NC(=O)CCc2ccc(C(C)(C)C)cc2)cc1`, in the series on Chikungunya virus, the EC50 was over 100 µM and the EC90 was over 100 µM.

Take `COc1ccc(/C=N/NC(=O)/C=C/c2ccc(C(C)(C)C)cc2)cc1`: the CC50 at 120 h in series [1] is 117 µM. The selectivity ratio in series [2] was 19.8. Further, in the series with Chikungunya virus, the EC50 is 5.9 µM and the EC90 turned out to be 38.8 µM.

As to `Cc1ccc(/C=N/NC(=O)/C=C/c2ccccc2)cc1`, the CC50 at 120 h in series [1] amounted to 84.4 µM. In addition, the selectivity ratio in series [2] amounted to 0.9. In addition, in the series on Chikungunya virus, the EC50 was 93.3 µM and the EC90 was over 284 µM.

For the compound `CCOc1ccc(/C=N/NC(=O)[C@@H]2C[C@H]2c2ccc(C(C)(C)C)cc2)cc1OCC`, in series [1], the CC50 at 120 h amounted to 72 µM. In addition, the selectivity ratio in series [2] amounted to 14. Also, in the series with Chikungunya virus, the EC50 was found to be 5 µM and the EC90 was determined as 6.4 µM.

With `Cc1ccc(/C=N/NC(=O)CCc2ccccc2)cc1`, in the series with Chikungunya virus, the half-maximal effective concentration (EC50) was over 375 µM and the EC90 was over 375 µM.

With `O=C(/C=C/c1ccccc1)NCc1ccc(C(F)(F)F)cc1`, in the series on Chikungunya virus, the concentration for a half-maximal effect (EC50) is over 246 µM and the EC90 was over 246 µM.

Regarding `C/C(=N\NC(=O)/C=C/c1ccc(C(C)(C)C)cc1)c1cnccn1`, the CC50 at 120 h in series [1] is over 310 µM. In series [2], the selectivity ratio is 1.2. Besides, in the series with Chikungunya virus, the EC50 was determined as 103 µM and the EC90 was 122 µM.

Take `CCN(CC)CCCC(C)Nc1ccnc2cc(Cl)ccc12` (centres undefined) [CHLOROQUINE]: the CC50 at 120 h in series [1] worked out at 89 µM. Further, the EC90 in the series with Chikungunya virus turned out to be 21 µM.
